According to ChEMBL document CHEMBL1150419, “Structure-activity relationships of a peptide inhibitor of the human FcRn:human IgG interaction” (Bioorg Med Chem, 2008):
Peptide text beside a SMILES is read from it.

Experiments:
[1] = target: T1, IgG receptor FcRn large subunit p51 (Homo sapiens, UniProt P55899); experiment: Binding affinity to human FcRn at pH 6 by surface plasmon resonance assay
How it was run: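 Soluble human FcRn coupled to the dextran surface of a CM5 chip; peptide dilutions flowed over the chip. The equilibrium response at each dilution was plotted against concentration and fitted to a steady-state affinity model to give Kd.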

[2] = target: T1, IgG receptor FcRn large subunit p51; experiment: Inhibition of human IgG binding to soluble human FcRn by ELISA
How it was run: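 Biotinylated soluble human FcRn immobilized on neutravidin plates, incubated with hIgG (3 nM, constant) and peptide at varying concentrations for 2 h at 37 °C. After washing, bound hIgG detected with peroxidase-conjugated hIgG-specific Fab fragments.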

T1 sequence (P55899 whole entry): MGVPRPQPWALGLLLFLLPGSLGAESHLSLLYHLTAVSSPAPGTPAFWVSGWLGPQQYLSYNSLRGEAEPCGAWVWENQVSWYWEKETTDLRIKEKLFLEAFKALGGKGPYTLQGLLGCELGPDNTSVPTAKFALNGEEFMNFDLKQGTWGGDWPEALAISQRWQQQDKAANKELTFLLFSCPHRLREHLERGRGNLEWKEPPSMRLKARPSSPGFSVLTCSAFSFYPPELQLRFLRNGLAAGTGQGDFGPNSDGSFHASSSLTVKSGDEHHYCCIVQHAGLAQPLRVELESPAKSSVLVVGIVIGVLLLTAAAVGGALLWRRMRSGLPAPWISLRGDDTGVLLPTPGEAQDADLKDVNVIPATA

Kd [1] [µM] | IC50 [2] [µM] | SMILES
34 | 92 | CC(C)C[C@H](NC(=O)CNC(=O)CNC(=O)[C@H](Cc1ccccc1)NC(=O)[C@H](Cc1cnc[nH]1)NC(=O)CNC(=O)[C@@H](NC(=O)[C@@H](NC(=O)[C@H](Cc1ccccc1)NC(=O)[C@H](CCCNC(=N)N)NC(=O)[C@@H](N)CCC(N)=O)C(C)(C)S)[C@@H](C)O)C(=O)N[C@@H](Cc1cccnc1)C(=O)N1CCC[C@H]1C(=O)N[C@@H](CS)C(=O)N[C@@H](CC(N)=O)C(=O)NCC(=O)N1CCC[C@H]1C(=O)O
18 | 100 | COc1ccc(C[C@H](NC(=O)[C@H](Cc2cnc[nH]2)NC(=O)CNC(=O)[C@@H](NC(=O)[C@@H](NC(=O)[C@H](Cc2ccccc2)NC(=O)[C@H](CCCN=C(N)N)NC(=O)[C@@H](N)CCC(N)=O)C(C)(C)S)[C@@H](C)O)C(=O)NCC(=O)NCC(=O)N[C@@H](CC(C)C)C(=O)N[C@@H](Cc2ccc(O)cc2)C(=O)N2CCC[C@H]2C(=O)N[C@@H](CS)C(=O)N[C@@H](CC(N)=O)C(=O)NCC(=O)N2CCC[C@H]2C(=O)O)cc1
0.48 | 2.4 | CC(C)C[C@H](NC(=O)C(C)(C)NC(=O)CNC(=O)[C@H](Cc1ccccc1)NC(=O)[C@H](Cc1cnc[nH]1)NC(=O)CNC(=O)[C@@H](NC(=O)[C@@H](NC(=O)[C@H](Cc1ccccc1)NC(=O)[C@H](CCCNC(=N)N)NC(=O)[C@@H](N)CCC(N)=O)C(C)(C)S)[C@@H](C)O)C(=O)N[C@@H](Cc1ccc(O)cc1)C(=O)N1CCC[C@H]1C(=O)N[C@@H](CS)C(=O)N[C@@H](CC(N)=O)C(=O)NCC(=O)N1CCC[C@H]1C(=O)O
0.031 | 0.57 | CC(C)C[C@@H](C(=O)N[C@@H](Cc1ccc(O)cc1)C(=O)N1CCC[C@H]1C(=O)N[C@@H](CS)C(=O)O)N(C)C(=O)CN(C)C(=O)CNC(=O)[C@H](Cc1ccccc1)NC(=O)[C@H](Cc1cnc[nH]1)NC(=O)CNC(=O)[C@@H](NC(=O)[C@@H](NC(=O)[C@H](Cc1ccccc1)NC(=O)[C@@H](N)CCCNC(=N)N)C(C)(C)S)[C@@H](C)O
27 | 100 | CC(C)C[C@H](NC(=O)CNC(=O)CNC(=O)[C@H](Cc1ccccc1)NC(=O)[C@H](Cc1cnc[nH]1)NC(=O)CNC(=O)[C@@H](NC(=O)[C@H](CCC(=O)O)NC(=O)[C@H](Cc1ccccc1)NC(=O)[C@H](CCCNC(=N)N)NC(=O)[C@@H](N)CCC(N)=O)[C@@H](C)O)C(=O)N[C@@H](Cc1ccc(O)cc1)C(=O)N1CCC[C@H]1C(=O)N[C@@H](CCCCN)C(=O)N[C@@H](CC(N)=O)C(=O)NCC(=O)N1CCC[C@H]1C(=O)O
230 | > 125 | CC(C)C[C@H](NC(=O)CNC(=O)[C@H](C)NC(=O)[C@H](Cc1ccccc1)NC(=O)[C@H](Cc1cnc[nH]1)NC(=O)CNC(=O)[C@@H](NC(=O)[C@H](CS)NC(=O)[C@H](Cc1ccccc1)NC(=O)[C@H](CCCNC(=N)N)NC(=O)[C@@H](N)CCC(N)=O)[C@@H](C)O)C(=O)N[C@@H](Cc1ccc(O)cc1)C(=O)N1CCC[C@H]1C(=O)N[C@@H](CS)C(=O)N[C@@H](CC(N)=O)C(=O)NCC(=O)N1CCC[C@H]1C(=O)O
4.9 | 30 | CC(C)C[C@H](NC(=O)CNC(=O)CNC(=O)[C@H](Cc1ccccc1)NC(=O)[C@H](Cc1cnc[nH]1)NC(=O)CNC(=O)[C@H](C)NC(=O)[C@H](CS)NC(=O)[C@H](Cc1ccccc1)NC(=O)[C@H](CCCN=C(N)N)NC(=O)[C@@H](N)CCC(N)=O)C(=O)N[C@@H](Cc1ccc(O)cc1)C(=O)N1CCC[C@H]1C(=O)N[C@@H](CS)C(=O)N[C@@H](CC(N)=O)C(=O)NCC(=O)N1CCC[C@H]1C(=O)O (H-QRFCAGHFGGLYPCNGP-OH)
0.48 | 2 | CC(C)C[C@H](NC(=O)[C@@H](C)NC(=O)CNC(=O)[C@H](Cc1ccccc1)NC(=O)[C@H](Cc1cnc[nH]1)NC(=O)CNC(=O)[C@@H](NC(=O)[C@@H](NC(=O)[C@H](Cc1ccccc1)NC(=O)[C@H](CCCN=C(N)N)NC(=O)[C@@H](N)CCC(N)=O)C(C)(C)S)[C@@H](C)O)C(=O)N[C@@H](Cc1ccc(O)cc1)C(=O)N1CCC[C@H]1C(=O)N[C@@H](CS)C(=O)N[C@@H](CC(N)=O)C(=O)NCC(=O)N1CCC[C@H]1C(=O)O
